What was measured:
[1] = biological target: C-C chemokine receptor type 5 (Homo sapiens) (UniProt P51681); test: Antagonist activity at CCR5 in human THP1 cells assessed as inhibition of CCL5-induced chemotaxis after 2 hrs by microtiter format trans-well migration assay; type: functional, cell-based; conditions: THP-1
In short: (§1)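 Microtiter trans-well migration assay in Gey's balanced salt solution with 1 mg/mL endotoxin-free BSA, no fetal calf serum. Migration ran 2 h at 37 °C. Compounds dissolved in DMSO and added to both top and bottom compartments, final DMSO 1%.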

[2] = Antagonist activity at Interleukin-8 receptor in human PMNC assessed as inhibition of CXCL8-induced chemotaxis after 2 hrs by microtiter format trans-well migration assay; type: functional; conditions: read-out: ED50 (the source's name); in short: as §1
[3] = biological target: T1, C-C chemokine receptor type 1 (Homo sapiens) (UniProt P32246); test: Antagonist activity at CCR1 in human THP1 cells assessed as inhibition of CCL3-induced chemotaxis at 10 nM after 2 hrs by microtiter format trans-well migration assay; type: functional, cell-based; conditions: THP-1; in short: as §1
T1 sequence (whole entry): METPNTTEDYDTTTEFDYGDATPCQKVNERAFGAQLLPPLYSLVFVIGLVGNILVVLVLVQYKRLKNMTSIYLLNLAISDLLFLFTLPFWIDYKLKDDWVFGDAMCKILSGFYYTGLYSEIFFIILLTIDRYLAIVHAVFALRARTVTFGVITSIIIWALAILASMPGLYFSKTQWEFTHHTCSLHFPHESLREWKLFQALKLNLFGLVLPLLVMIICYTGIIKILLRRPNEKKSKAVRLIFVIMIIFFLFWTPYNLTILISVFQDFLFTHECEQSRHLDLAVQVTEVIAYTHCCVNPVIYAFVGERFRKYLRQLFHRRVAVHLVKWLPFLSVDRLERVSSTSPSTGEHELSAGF

[4] = biological target: T1, C-C chemokine receptor type 1 (Homo sapiens); test: Antagonist activity at CCR1 in human THP1 cells assessed as inhibition of CCL3-induced chemotaxis at 0.1 nM after 2 hrs by microtiter format trans-well migration assay; type: functional, cell-based; conditions: THP-1; in short: as §1
[5] = biological target: C-C chemokine receptor type 5 (Homo sapiens) (UniProt P51681); test: Antagonist activity at CCR5 in human THP1 cells assessed as inhibition of CCL5-induced chemotaxis at 10 nM after 2 hrs by microtiter format trans-well migration assay; type: functional, cell-based; conditions: THP-1; in short: as §1
[6] = biological target: C-C chemokine receptor type 5 (Homo sapiens) (UniProt P51681); test: Antagonist activity at CCR5 in human THP1 cells assessed as inhibition of CCL5-induced chemotaxis at 0.01 nM after 2 hrs by microtiter format trans-well migration assay; type: functional, cell-based; conditions: THP-1; in short: as §1
[7] = biological target: C-X-C chemokine receptor type 4 (Homo sapiens) (UniProt P61073); test: Antagonist activity at CXCR4 in human THP1 cells assessed as inhibition of CXCL12-induced chemotaxis at 1000 nM after 2 hrs by microtiter format trans-well migration assay; type: functional, cell-based; conditions: THP-1; in short: as §1
Chain of C-X-C chemokine receptor type 4 (Homo sapiens) (P61073 whole entry): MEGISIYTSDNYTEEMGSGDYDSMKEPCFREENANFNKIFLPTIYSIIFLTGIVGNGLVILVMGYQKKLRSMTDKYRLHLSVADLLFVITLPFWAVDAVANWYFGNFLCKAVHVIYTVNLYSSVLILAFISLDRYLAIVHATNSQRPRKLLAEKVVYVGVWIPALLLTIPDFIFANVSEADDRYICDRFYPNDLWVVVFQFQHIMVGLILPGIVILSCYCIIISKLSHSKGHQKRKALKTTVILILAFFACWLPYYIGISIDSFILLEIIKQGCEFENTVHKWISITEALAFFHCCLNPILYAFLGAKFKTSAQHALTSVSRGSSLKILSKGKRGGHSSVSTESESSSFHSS

[8] = biological target: C-X-C chemokine receptor type 4 (Homo sapiens) (UniProt P61073); test: Antagonist activity at CXCR4 in human THP1 cells assessed as inhibition of CXCL12-induced chemotaxis at 1 nM after 2 hrs by microtiter format trans-well migration assay; type: functional, cell-based; conditions: THP-1; in short: as §1
[9] = biological target: T2, C5a anaphylatoxin chemotactic receptor 1 (Homo sapiens) (UniProt P21730); test: Antagonist activity at C5a receptor in human PMNC assessed as inhibition of C5a-induced chemotaxis at 1000 nM after 2 hrs by microtiter format trans-well migration assay; type: functional; in short: as §1
T2 sequence (whole entry): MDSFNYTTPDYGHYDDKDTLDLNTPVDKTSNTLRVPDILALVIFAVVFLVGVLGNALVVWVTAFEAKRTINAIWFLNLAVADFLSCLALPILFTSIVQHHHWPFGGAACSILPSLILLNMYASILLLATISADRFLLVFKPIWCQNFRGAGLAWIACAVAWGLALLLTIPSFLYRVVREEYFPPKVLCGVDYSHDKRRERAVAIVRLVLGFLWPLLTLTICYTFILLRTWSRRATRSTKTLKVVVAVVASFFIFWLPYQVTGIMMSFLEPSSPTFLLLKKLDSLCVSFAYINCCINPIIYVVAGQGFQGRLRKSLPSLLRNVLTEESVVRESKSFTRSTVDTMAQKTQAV

[10] = Antagonist activity at Interleukin-8 receptor in human PMNC assessed as inhibition of CXCL8-induced chemotaxis at 100 nM after 2 hrs by microtiter format trans-well migration assay; type: functional; in short: as §1
THP-1 [11] = test: Endogenous chemoattractant activity at human THP1 cells assessed as cell migration at 0.001 nM after 2 hrs by microtiter format trans-well migration assay; type: functional
THP-1 [12] = test: Toxicity in human THP1 cells assessed as change in cell size at 10 nM by forward scatter flow cytometry relative to control; type: cell-based; conditions: thp-1, 0.01 µM
Mus musculus [13] = test: Antiinflammatory activity in mouse assessed as inhibition of LPS-induced TNFalpha upregulation at 0.0025 ug, sc measured 2 hrs after LPS challenge; type: functional
In short: (§2)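 Murine sublethal endotoxemia: LPS given intraperitoneally, with serum TNF-α measured 2 h after the LPS injection as the end point. Compound was given subcutaneously or orally. Vehicle was 0.6% DMSO and 1% carboxymethylcellulose (final concentrations) in sterile water. Effect is reported as % relative to control.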

Mus musculus [14] = test: Antiinflammatory activity in mouse assessed as inhibition of LPS-induced TNFalpha upregulation at 0.0075 ug, sc measured 2 hrs after LPS challenge; type: functional; in short: as §2
Mus musculus [15] = test: Antiinflammatory activity in mouse assessed as inhibition of LPS-induced TNFalpha upregulation at 0.075 ug, sc measured 2 hrs after LPS challenge; type: functional; in short: as §2
Mus musculus [16] = test: Antiinflammatory activity in mouse assessed as inhibition of LPS-induced TNFalpha upregulation at 0.0025 mg, sc measured 2 hrs after LPS challenge; type: functional; in short: as §2
Mus musculus [17] = test: Antiinflammatory activity in mouse assessed as inhibition of LPS-induced TNFalpha upregulation at 0.075 mg, sc measured 2 hrs after LPS challenge; type: functional; in short: as §2
[18] = Half life in Sprague-Dawley rat at 1 mg/kg, iv administered as single dose; type: ADME, organism-based; design: dose 1 mg/kg, route intravenous; conditions: in vivo
In short: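 Male Sprague-Dawley rats, three per compound, receive a single intravenous dose in 5% DMSO in 0.9% saline. Food and water are given ad libitum. Plasma is taken at 5, 15, 30, 60, 120, 180, 240 and 480 min. Drug is measured by LC/MS/MS after extraction with 0.1% formic acid in acetonitrile. The curve is back-extrapolated to time zero assuming an initial volume of 0.26 L/kg.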

[19] = Half life in Sprague-Dawley rat at 3 mg/kg, po administered as single dose; type: ADME, organism-based; design: dose 3 mg/kg, route oral; conditions: in vivo
In short: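 Male Sprague-Dawley rats, three per compound, receive a single oral dose by gavage in 1% carboxymethylcellulose in 0.9% saline, with food and water ad libitum. Plasma is sampled from 5 to 480 min and drug is quantified by positive-mode LC/MS/MS after acetonitrile/formic acid extraction. The lower limit of quantitation is about 2 ng/mL. Exposure is AUC(0→t) by the linear/log trapezoidal rule, and F is oral fractional bioavailability.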

[20] = AUC (0 to t) in Sprague-Dawley rat at 3 mg/kg, po administered as single dose; type: ADME, organism-based; design: dose 3 mg/kg, route oral; conditions: plasma
In short: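 Male Sprague-Dawley rats, three per compound per route, single dose. IV vehicle 5% DMSO in 0.9% saline; oral gavage vehicle 1% carboxymethylcellulose in 0.9% saline; fed ad libitum. Plasma taken 5–480 min post-dose, extracted with 0.1% formic acid in acetonitrile, quantified by LC/MS/MS (positive mode). AUC(0–t) by linear/log trapezoidal rule; IV curve back-extrapolated assuming initial volume 0.26 L/kg.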

Chain of C-C chemokine receptor type 5 (Homo sapiens) (P51681 whole entry, looked up): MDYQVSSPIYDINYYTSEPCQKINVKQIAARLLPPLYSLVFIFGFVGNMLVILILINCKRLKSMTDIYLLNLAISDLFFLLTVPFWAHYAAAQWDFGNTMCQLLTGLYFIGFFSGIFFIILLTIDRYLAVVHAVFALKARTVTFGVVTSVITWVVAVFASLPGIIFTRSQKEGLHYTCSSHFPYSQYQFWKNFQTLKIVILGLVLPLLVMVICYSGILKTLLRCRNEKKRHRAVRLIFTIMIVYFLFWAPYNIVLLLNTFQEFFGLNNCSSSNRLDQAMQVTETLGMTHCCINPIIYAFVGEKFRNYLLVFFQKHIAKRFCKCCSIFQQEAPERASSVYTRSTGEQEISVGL

For CCCCCCCCCCC(C)(C)C(=O)N[C@H]1CCCCNC1=O, the ED50 [1] was 0.9 nM, the EC50 [2] was 0.3 nM and the inhibition [3] was 98%. It also gave an inhibition [4] of 43%, an inhibition [5] of 102% and an inhibition [6] of 8.5%. For the same compound, the inhibition [7] was 112%, the inhibition [8] was 99% and the inhibition [9] was 26%. The inhibition at 0.1 µM [10] was 128%, the Activity (THP-1 [11]) was 4282% and the “fold change (FC)” value (THP-1 [12]) was 1.04. For the same compound, the “inhibition (INH)” value (Mus musculus [13]) was 29%, the “inhibition (INH)” value (Mus musculus [14]) was 54% and the “inhibition (INH)” value (Mus musculus [15]) was 65%. For the same compound, the “inhibition (INH)” value (Mus musculus [16]) was 57%, the “inhibition (INH)” value (Mus musculus [17]) was 66% and the half-life [18] was 0.767 h. The half-life [19] was 1.7 h and the AUC(0-t) [20] was 0.183 µg·h/mL.
